Inconclusive results are not listed.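 How the source made its calls, unless noted: active means growth inhibition above 25% in both replicates, a cutoff set 3 SD above the mean; inconclusive means above 25% in only one replicate; inactive means the rest.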
Columns and labels:
[1] = OD615 S. cerevisiae growth inhibition, permissive medium, pilot counter-assay, permissive growth control for S. cerevisiae lifespan shortening project (AID 705); conditions: OD615, 24 h, at 10 µM, stronger effect = higher value
Method in brief: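 System: S. cerevisiae with engineered DeaD lifespan system. Medium: SC raffinose/galactose permissive medium. Doses: single compound dose of 10 µM, 0.25% DMSO final. Schedule: 24 h exposure, 30 °C. Measured by: OD615 turbidity read. Read-out: growth inhibition.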

[2] = Restrictive medium S. cerevisiae growth inhibition, OD615, pilot screen of yeast lifespan reduction project, restrictive growth control (AID 706;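 active means growth inhibition above a set limit, 3 SD over mean compound inhibition, in both replicates, cut at about 43% in these data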;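 further: modified DeaD lifespan yeast strain shifted to restrictive glucose medium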); conditions: OD615, 48 h, at 10 µM, stronger effect = higher value
Method in brief: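 Assay system – genetically modified Saccharomyces cerevisiae, DeaD replicative lifespan assay strain · Medium – CSMM-D glucose medium · Doses – 10 µM compound, 0.25% DMSO · Times – 4 h pre-incubation, 48 h exposure at 30 °C · Signal – optical density at 615 nm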

[3] = viability gain of MRP-1-high H69AR cells under doxorubicin, pilot screen, MRP-1 activator project, CellTiter-Glo, duplicate (AID 807;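 active means viability increase at or above a cutoff of the median across tested compounds plus 3 SD, cut at about 8.5% in these data, passing the limit was not always enough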;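 further: compound pretreatment 18-22 h then 72 h combined with doxorubicin; 0% = doxorubicin alone and 100% = vehicle without doxorubicin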); conditions: H69AR viability with doxorubicin, CellTiter-Glo luminescence; at 10 µM; stronger effect = higher value
[4] = growth suppression of beta-catenin knockout HCT116, pilot screen, human colon tumor cells (AID 823;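 active means cell viability at or below a set limit in both duplicate runs, the limit being the all-compound median minus 4 SD, cut at about 23% in these data, passing the limit was not always enough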;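 further: 0% = wells killed by 20 µM Hyamine and 100% = untreated DMSO cell wells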); conditions: CellTiter-Glo, 60 h, at 10 µM, stronger effect = lower value
[5] = growth suppression of PTEN-deleted HCT116, pilot screen, cell-based, HCT116 clonal line, CellTiter-Glo (AID 824;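 active means viability at or below 27.92% in each of two runs, the all-compound median minus 4 SD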;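 further: 0% = 20 µM Hyamine control and 100% = vehicle cell control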); conditions: 60 h, at 10 µM, stronger effect = lower value
[6] = inhibitors of the yeast RAM network, pilot screen, dse1pr::URA3 reporter, 5-FOA selection (AID 869;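 active means inhibition over a set limit, the all-compound mean plus 3 SD, in both replicate runs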;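 further: 0% = DMSO wells with no growth and 100% = 10 µM 1-NA-PP1 with full growth; RAM network block rescues cells from 5-FOA so hits raise OD615 growth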); conditions: S. cerevisiae dse1pr::URA3 5-FOA growth, OD615, 2 d; at 10 µM; stronger effect = higher value; strain carries analog-sensitive mutant Cbk1 kinase
[7] = RAM signaling pathway blockade in yeast – S. cerevisiae, Pdr1DBD-CYC8 efflux-inhibited sensitized strain, primary screen (AID 1298;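 active means RAM network inhibition above 8.4% in each of two replicates, 3 SD over the compound average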;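 further: 0% = DMSO untreated cells without growth and 100% = 10 µM 1-NA-PP1 full growth; higher means more yeast growth rescued from 5-FOA killing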); conditions: S. cerevisiae cbk1-as DSE1-URA3 strain, 5-FOA growth OD615, 2 d; at 50 µM; stronger effect = higher value

Cc1ccc(C2=[N+]([O-])C3(CCCCC/C3=N\O)N(O)C2(C)C)o1 (stereo not given)
inactive: growth inhibition [1] -1.35% | growth inhibition [2] -2.15% | viability increase [3] -1.16% | viability [4] 99% | viability [5] 93.7% | inhibition [6] -0.505% | RAM network inhibition [7] 1.01%

CCCN(CC1CC1)S(=O)(=O)c1ccc(S(N)(=O)=O)cc1
inactive: growth inhibition [1] -8.54% | growth inhibition [2] 0.87% | viability increase [3] -1.41% | viability [4] 100% | viability [5] 90.3% | inhibition [6] 0.505% | RAM network inhibition [7] 1.48%

CCOc1ccc(N(CC(=O)NCc2cccs2)S(=O)(=O)c2c(C)noc2C)cc1
inactive: growth inhibition [1] -17.4% | growth inhibition [2] -7.87% | viability increase [3] -2.25% | viability [4] 95.1% | viability [5] 94.7% | inhibition [6] 1.49% | RAM network inhibition [7] 6.62%

Cc1oc(-c2ccc(Cl)cc2)nc1CS(=O)CC(=O)NCCN1CCCC1 (stereo not given)
inactive: growth inhibition [1] -4.58% | growth inhibition [2] -1.17% | viability increase [3] -1.14% | viability [4] 91.1% | viability [5] 91.4% | inhibition [6] 1.06% | RAM network inhibition [7] 8.14%

COc1ccc(C(=O)N2CCC(C(=O)Nc3cccc(C)c3)CC2)cc1OC
inactive: growth inhibition [1] -0.875% | growth inhibition [2] -15.3% | viability increase [3] -2.37% | viability [4] 106% | viability [5] 96.7% | inhibition [6] 0.29% | RAM network inhibition [7] 2.75%

CCOc1ccc(C2CC(c3ccc(CC)cc3)n3nc(N)nc3N2)cc1 (stereo not given)
inactive: growth inhibition [1] 1.88% | growth inhibition [2] 21% | viability increase [3] 2.68% | viability [4] 91.5% | viability [5] 83.5% | inhibition [6] 1.54% | RAM network inhibition [7] 3.52%

CCN(CCC(=O)Nc1cc(OC)cc(OC)c1)Cc1ccccc1
inactive: growth inhibition [1] 1.21% | growth inhibition [2] -14.7% | viability increase [3] -2.96% | viability [4] 84.4% | viability [5] 85.8% | inhibition [6] 2.68% | RAM network inhibition [7] 3.12%

CCCCN1C(=O)c2ccc(C(=O)Nc3c(N)n(CCCC)c(=O)n(C)c3=O)cc2C1=O
inactive: growth inhibition [1] -9.82% | growth inhibition [2] -6.89% | viability increase [3] -0.93% | viability [4] 103% | viability [5] 88.2% | inhibition [6] 0.865% | RAM network inhibition [7] 7.06%

COc1cc(Cl)c(S(=O)(=O)NCc2cccnc2)cc1Cl
inactive: growth inhibition [1] -9.13% | growth inhibition [2] -9.08% | viability increase [3] 0.38% | viability [4] 99.5% | viability [5] 97.3% | inhibition [6] 0.745% | RAM network inhibition [7] 4.73%

Cc1ccnc(SCCn2c(N3CCC(C)CC3)nc3c2c(=O)[nH]c(=O)n3C)n1
inactive: growth inhibition [1] -10.1% | growth inhibition [2] -6.83% | viability increase [3] -2.18% | viability [4] 106% | viability [5] 100% | inhibition [6] 0.24% | RAM network inhibition [7] -1.36%

Cc1ccc(N(C)C(=O)N2CCN(S(=O)(=O)c3ccc(C)cc3)CC2)cc1
inactive: growth inhibition [1] -1.22% | growth inhibition [2] -7.74% | viability increase [3] -1.03% | viability [4] 93.7% | viability [5] 96.6% | inhibition [6] 0.215% | RAM network inhibition [7] 6.2%

COCCn1c(SCC(=O)N2CCN(c3ccccc3)CC2)nc2c(c1=O)SC(C)C2 (stereo not given)
inactive: growth inhibition [1] 10.7% | growth inhibition [2] 10.7% | viability increase [3] -3.54% | viability [4] 103% | viability [5] 92.9% | inhibition [6] 1.65% | RAM network inhibition [7] 2.75%

CC1Cc2ccccc2N1C(=O)c1cnc2n(c1=O)CCS2 (stereo not given)
inactive: growth inhibition [1] -2.36% | growth inhibition [2] -4.37% | viability increase [3] -0.53% | viability [4] 94.4% | viability [5] 98.9% | inhibition [6] -0.135% | RAM network inhibition [7] 2.13%

CCCCNC(=O)c1cc2c(=O)n3cccc(C)c3nc2n1C
inactive: growth inhibition [1] -8.58% | growth inhibition [2] -6.39% | viability increase [3] -4.36% | viability [4] 89.4% | viability [5] 87.5% | inhibition [6] 0.93% | RAM network inhibition [7] 2.87%

Cn1c(C(=O)N2CCN(c3ccc(F)cc3)CC2)cc2c(=O)n(C)c3ccccc3c21
inactive: growth inhibition [1] -6.62% | growth inhibition [2] -10.8% | viability increase [3] -2.2% | viability [4] 95.1% | viability [5] 85% | inhibition [6] 1.64% | RAM network inhibition [7] 1.39%

O=C(O)C1C(c2ccccc2)C(C(=O)OCc2ccco2)C1c1ccccc1 (stereo not given)
inactive: growth inhibition [1] -15.4% | growth inhibition [2] -14.6% | viability increase [3] -3.32% | viability [4] 89.5% | viability [5] 88.3% | inhibition [6] 0.645% | RAM network inhibition [7] 6.05%

Cn1c(=O)c2cc(S(=O)(=O)NC(C(=O)Nc3cccnc3)c3ccccc3)ccc2n(C)c1=O (stereo not given)
inactive: growth inhibition [1] -3.52% | growth inhibition [2] -1.8% | viability increase [3] -2.15% | viability [4] 99% | viability [5] 91.9% | inhibition [6] 1.96% | RAM network inhibition [7] 0.58%

CCOc1ccccc1N1C(=O)c2cccnc2C1=O
inactive: growth inhibition [1] -9.2% | growth inhibition [2] 7.41% | viability increase [3] -1.2% | viability [4] 102% | viability [5] 98.7% | inhibition [6] 1.04% | RAM network inhibition [7] 10.2%

N=C1C(c2nc3ccccc3c(=O)[nH]2)=C(O)CN1CCc1ccccc1
inactive: growth inhibition [1] 2.17% | growth inhibition [2] -7.82% | viability increase [3] -3.19% | viability [4] 93.6% | viability [5] 87.2% | inhibition [6] 0.995% | RAM network inhibition [7] 3.92%

COC(=O)C1(C)Nc2ccccc2C(=O)N1c1ccccc1C (stereo not given)
inactive: growth inhibition [1] -7.67% | growth inhibition [2] -8.55% | viability increase [3] -0.74% | viability [4] 104% | viability [5] 102% | inhibition [6] 2.51% | RAM network inhibition [7] 5.2%

O=C(C1CC1)N1CCc2cc(Br)cc(S(=O)(=O)N3CCN(c4ccccn4)CC3)c21
inactive: growth inhibition [1] -13.2% | growth inhibition [2] -14.6% | viability increase [3] -2.17% | viability [4] 91% | viability [5] 91.5% | inhibition [6] 1.29% | RAM network inhibition [7] 5.52%

CCn1cc(C(=O)NCC2CCCO2)c2cc(OC)c(OC)cc2c1=O (stereo not given)
inactive: growth inhibition [1] -8.12% | growth inhibition [2] -20.1% | viability increase [3] -1.89% | viability [4] 95.4% | viability [5] 101% | inhibition [6] 0.955% | RAM network inhibition [7] 1.29%

CCCCOC(=O)Cc1c(O)c2ccccc2[nH]c1=O
inactive: growth inhibition [1] 10.9% | growth inhibition [2] 12.5% | viability increase [3] -1.82% | viability [4] 102% | viability [5] 93.2% | inhibition [6] 1.82% | RAM network inhibition [7] -0.98%

CC(=O)Nc1ccc(NC(=O)CSc2nccn2Cc2ccccc2)cc1
inactive: growth inhibition [1] -0.94% | growth inhibition [2] 3.38% | viability increase [3] -1.64% | viability [4] 86.9% | viability [5] 88.8% | inhibition [6] -0.265% | RAM network inhibition [7] 0.96%

CN1CCN(CCCNC(=O)c2ccc(CS(=O)(=O)c3ccc(Br)cc3)o2)CC1
inactive: growth inhibition [1] -7.34% | growth inhibition [2] -12.5% | viability increase [3] -1.18% | viability [4] 95.3% | viability [5] 90.8% | inhibition [6] 1.38% | RAM network inhibition [7] -0.99%

CCOC(=O)C1C(=O)N(C(=O)c2cncc(Br)c2)CC1c1ccccc1 (stereo not given)
inactive: growth inhibition [1] -0.835% | growth inhibition [2] 8.88% | viability increase [3] -0.37% | viability [4] 101% | viability [5] 106% | inhibition [6] 0.985% | RAM network inhibition [7] 9.56%

Cc1ccc(CNC(=O)c2cc3c(=O)n(C)c4ccccc4c3n2C)o1
inactive: growth inhibition [1] 1.32% | growth inhibition [2] 0.445% | viability increase [3] -4.08% | viability [4] 106% | viability [5] 104% | inhibition [6] 2.61% | RAM network inhibition [7] 4.84%

COc1cc(C2C(C#N)=C(C)NC3=C2C(=O)CC(C)(C)C3)ccc1OCCO (stereo not given)
inactive: growth inhibition [1] -9.96% | growth inhibition [2] -14.6% | viability increase [3] -0.94% | viability [4] 97.8% | viability [5] 104% | inhibition [6] 1.43% | RAM network inhibition [7] 3.55%

COc1ccc(C2C(C(=O)Nc3ccc(F)cc3)=C(C)Nc3nc(CCCO)nn32)cc1 (stereo not given)
inactive: growth inhibition [1] -0.24% | growth inhibition [2] -1.29% | viability increase [3] -1.2% | viability [4] 96.6% | viability [5] 100% | inhibition [6] 0.24% | RAM network inhibition [7] 0.37%

COCCN1C(=O)c2oc3ccccc3c(=O)c2C1c1ccc(OC)c(OC)c1 (stereo not given)
inactive: growth inhibition [1] -24% | growth inhibition [2] -16.9% | viability increase [3] -1.75% | viability [4] 107% | viability [5] 95.1% | inhibition [6] 0.865% | RAM network inhibition [7] 4.46%

C=CCN1C(=O)c2oc3ccccc3c(=O)c2C1c1ccc(O)c(OC)c1 (stereo not given)
inactive: growth inhibition [1] 3.61% | growth inhibition [2] 3.18% | viability increase [3] -2.61% | viability [4] 101% | viability [5] 95.4% | inhibition [6] 2.72% | RAM network inhibition [7] 5.67%

CCSc1nnc(Cc2cc(=O)[nH]c(=O)[nH]2)n1-c1cccc(C)c1
inactive: growth inhibition [1] -8.16% | growth inhibition [2] -4.58% | viability increase [3] -1.79% | viability [4] 105% | viability [5] 94.3% | inhibition [6] 1.77% | RAM network inhibition [7] 0.26%

CCOc1ccccc1NC(=O)CSc1nnc(-c2ccccn2)n1Cc1ccco1
inactive: growth inhibition [1] -4.62% | growth inhibition [2] 11.5% | viability increase [3] -1.92% | viability [4] 96.9% | viability [5] 98.5% | inhibition [6] 0.955% | RAM network inhibition [7] 3.98%

O=C1OCc2cc(NC(=O)C3COc4ccccc4O3)ccc21 (stereo not given)
inactive: growth inhibition [1] -17.8% | growth inhibition [2] 10.7% | viability increase [3] -0.17% | viability [4] 103% | viability [5] 93.3% | inhibition [6] 1.29% | RAM network inhibition [7] 10.9%

COc1cccc(-n2c(=O)[nH]cc(C(=O)Nc3ccc4c(c3)OCCO4)c2=O)c1
inactive: growth inhibition [1] -8.56% | growth inhibition [2] -1.22% | viability increase [3] -1.26% | viability [4] 105% | viability [5] 101% | inhibition [6] 3.17% | RAM network inhibition [7] 5.22%

Source: PubChem BioAssay
